Assay outcomes: PubChem BioAssay, The Scripps Research Institute Molecular Screening Center
An excerpt weighted towards active compounds, which were near 4.6% of everything screened.
OX1R antag-1 = blocks the human orexin 1 receptor | O43613 | 1.8% of 330,000 active | OX1R-expressing cells, FRET antagonist read-out | inhibition, % at 6.6 µM | AID 485270; in the data active = inhibition mostly above about 38%, no sharp cut-off; inactive = mostly below about 40%;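 also: 0% = agonist challenge alone and 100% = reference antagonist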
TAAR1 antagonist = antagonists of human TAAR1. CHO RD-HGA16 TAAR1, Fluo-8 calcium fluorescence, antagonist. AID 624466. inhibition, % at 3 µM. Q96RJ0. 1.5% of 360,000 active;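 active = inhibition above a per-plate cutoff, the mean inhibition of test compounds on that plate plus 3 SD, cut at about 49% in these data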;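 also: 0% = DMSO plus EC80 beta-PEA response and 100% = DMSO alone without agonist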
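Material: RD-HGA16 CHO cells with stable hTAAR1 and Gα16; Dosing: single nominal final test compound concentration of 3 µM; Schedule: seeding 17-24 h prior, 75-min 37 °C, 30-min RT dye loading; Detection: kinetic Fluo-8 calcium fluorescence measurement; Measure: % inhibition from peak post-agonist over basal fluorescence ratio; Benchmarks: vehicle and agonist controls.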
CHO parental Ca = counter-screen for OX1R antagonists: effect in parental CHO cells; parental CHO-K1, ATP-induced calcium, Fluo-8 fluorescence; inhibition, % at 5.6 µM; 0.63% of 330,000 active; AID 463079;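 active = inhibition above that plate's mean sample inhibition plus 3 SD, cut at about 26% in these data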;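 also: 0% = ATP-challenged DMSO wells and 100% = DMSO wells without ATP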
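Material: Parental CHO cells | Reagent: ATP | Compound dosing: Single nominal dose of 5.6 µM per compound | Detection: Intracellular calcium via Fluo-8 no-wash fluorescent dye | Read-out: % inhibition of ATP-induced calcium mobilization | Benchmarks: Low control ATP plus DMSO, high control DMSO only | Replicates: Singlicate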
GPR7 antag = blocks human GPR7 receptor signaling; P48145; inhibition, % at 4.4 µM; GPR7-expressing cells, fluorescence antagonist assay; 1.1% of 290,000 active; in the data active = inhibition above about 16%, passing the limit was not always enough;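 also: cells stimulated with the agonist NPW; 0% = agonist with vehicle and 100% = vehicle without agonist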
Target sequence (P48145 whole entry, looked up): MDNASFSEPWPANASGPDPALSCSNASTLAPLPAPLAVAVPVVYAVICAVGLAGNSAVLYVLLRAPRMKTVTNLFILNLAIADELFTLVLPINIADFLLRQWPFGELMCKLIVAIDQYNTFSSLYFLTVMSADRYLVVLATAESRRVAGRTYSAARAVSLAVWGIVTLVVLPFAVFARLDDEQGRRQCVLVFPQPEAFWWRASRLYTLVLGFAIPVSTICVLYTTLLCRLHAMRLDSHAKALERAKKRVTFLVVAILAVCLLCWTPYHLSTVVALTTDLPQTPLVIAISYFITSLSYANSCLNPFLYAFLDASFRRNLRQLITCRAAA
TAAR1 ag = human TAAR1 agonism | AID 624467 | Q96RJ0 | 0.99% of 360,000 active | CHO RD-HGA16 TAAR1, Fluo-8 calcium fluorescence; vehicle wells 0%, saturating PEA agonist 100% | activation, % at 3 µM;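 active = activation above the mean activation of all test compounds in the run plus 3 SD, cut at about 38% in these data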
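Assay system – CHO-derived RD-HGA16 cells with stable Gα16 and human TAAR1 · Compound dosing – one-point dosing at 3 µM (nominal) · Incubation – 17-24 h seeding, 75 min 37 °C dye, 30 min RT · Measured by – kinetic Fluo-8 calcium fluorescence · Control set – DMSO vehicle as 0%, PEA at EC100 as 100% · Repeats – single well for each compound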
OX1R antag-2 = antagonists of human orexin 1 receptor; O43613; inhibition, % at 5 µM; AID 434989; CHO/OX1R cells, Fluo-8 calcium fluorescence, orexin A; 0.43% of 330,000 active;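 active = inhibition above its plate's threshold, mean inhibition of all tested compounds on the plate plus 3 SD, cut at about 37% in these data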;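 also: 0% = orexin A challenge wells and 100% = SB-334867-A antagonist wells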
TAAR1 ag confirm = confirmation of human TAAR1 agonists; shares compounds with TAAR1 ag; CHO RD-HGA16 TAAR1, Fluo-8 calcium fluorescence; scaled: DMSO 0%, maximal phenethylamine 100%; activation, % at 3 µM; 82% of 2,400 active; AID 651783;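 active = activation above a cutoff set at the run's mean compound activation plus 3 SD, cut at about 39% in these data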
Ga16 nonsel ag = counter-screen for TAAR1 agonists: nonselective agonists in parental cells; shares compounds with TAAR1 ag; CHO-Ga16 parental, Fluo-8 calcium fluorescence; normalized to maximal ATP response, DMSO zero; activation, % at 3 µM; 50% of 2,400 active; AID 651787;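 active = activation above the run cutoff, the mean activation over all tested wells plus 3 SD, cut at about 12% in these data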;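 also: 0% = DMSO wells and 100% = maximal ATP response on the peak over basal ratio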
TAAR1 desensitize = human TAAR1 agonist that also desensitizes the receptor; shares compounds with TAAR1 ag; CHO RD-HGA16 hTAAR1, Fluo-8 calcium, beta-PEA response inhibition; inhibition, % at 3 µM; 46% of 2,400 active;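 active = inhibition above the run cutoff, the mean inhibition of all test compounds plus 3 SD, cut at about 49% in these data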;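 also: beta-PEA stimulus applied at its EC80; loss of beta-PEA calcium signal after compound pretreatment read as receptor desensitization; 0% = DMSO with beta-PEA at EC80 and 100% = DMSO alone without agonist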
Ga16 antag count = nonselective Ga16 antagonism, counter-screen | inhibition, % at 3 µM | shares compounds with TAAR1 ag | CHO-Ga16 ATP-induced calcium, Fluo-8 fluorescence | 39% of 2,400 active;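 active = inhibition above the plate's mean compound inhibition plus 3 SD, computed per plate, cut at about 22% in these data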;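 also: 0% = EC80 ATP with DMSO and 100% = DMSO wells without ATP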
Numbers without * were called inactive; / = not tested or not shown; + = active, no number.

SMILES	OX1R antag-1	TAAR1 antagonist	CHO parental Ca	GPR7 antag	TAAR1 ag	OX1R antag-2	TAAR1 ag confirm	Ga16 nonsel ag	TAAR1 desensitize	Ga16 antag count
COc1ccc2oc(C(=O)OCC(=O)N3CCCC3=O)c(C)c2c1	5	-4	-17	/	3	-23	/	/	/	/
COc1cc(N)c(Cc2nccc3cc(OC)c(OC)cc23)cc1OC	19	-4	-24	-6	5	-20	/	/	/	/
CC(C)(C)CC(C)(C)NCC(O)COc1ccc2c(c1)CCC2 (centres undefined)	8	-1	-23	4	56*	-29	20	12*	0	11
O=C(CSc1cn(CC(=O)N2CCCCCC2)c2ccccc12)NCC1CCCO1 (centres undefined)	7	-37	-14	0	6	-20	/	/	/	/
OC(CNCCc1ccc(C(F)(F)F)cc1)COc1cccc2ccccc12 (centres undefined)	8	22	25	-3	60*	2	60*	29*	64*	44*
CCOC(=O)N[C@@H](Cc1cccnc1)C(=O)N1CCC[C@H]1C(=O)NCCc1ccccc1Cl	/	61*	/	/	67*	/	89*	5	86*	5
Cc1noc(C)c1NC(=O)Nc1ccc2c(c1)C(=O)N([C@H](C)CO)C[C@H](C)[C@@H](CN(C)S(=O)(=O)c1ccc(F)cc1)O2	10	10	-6	/	3	-16	/	/	/	/
N/C(Cc1cccc2ccccc12)=N\OC(=O)c1ccc(Br)o1	/	38	/	-3	91*	/	89*	1	80*	3
CCOC(=O)C(NC(C)=O)(N1CCc2ccccc2C1)C(F)(F)F (centres undefined)	11	93*	-16	-4	103*	-5	108*	4	98*	-1
O=C(CCS(=O)(=O)c1ccccc1)Nc1ccc(-c2nc3ccccc3s2)cc1	13	9	-6	-17	5	-19	/	/	/	/
COc1ccc([N+](=O)[O-])cc1NC(=S)NC(C)=O	12	-5	-2	-4	7	-13	/	/	/	/
O=C(CSc1nc2ccccc2c(=O)n1Cc1ccccc1)NCc1ccco1	3	79*	-3	-5	75*	-5	78*	47*	65*	38*
COc1ccc(Cn2c(-c3ccc(C)cc3)nc3c(c(=O)c4ccccc4n3C)c2=O)cc1	15	58*	-9	-8	91*	-27	85*	53*	68*	42*
COc1ccc(Nc2cc(C)c3c(O)cccc3n2)cc1	32	/	-10	3	/	-10	/	6	/	13
COc1cc(C=NNC(=O)Cn2nc(C)cc2C)ccc1OC(=O)C1CC1	9	-2	-8	/	+	-4	2	2	5	1
O=C(Cn1cnc([N+](=O)[O-])c1)NCc1ccc(F)cc1	18	-2	-7	1	2	-9	/	/	/	/
COc1ccc(NC(=O)CSc2nnc(-c3ccccn3)n2N)cc1Cl	15	22	-12	-9	44*	-25	61*	2	24	4
C=CCN=C1NC(c2ccc(Cl)cc2)C(C(=O)OC)=C(C)N1Cc1cccc(C(F)(F)F)c1 (centres undefined)	/	75*	/	/	65*	/	76*	47*	89*	72*
CCN(CC(=O)Nc1c(F)cccc1F)C(=O)C1CCN(S(=O)(=O)c2ccc(C)c(C)c2)CC1	11	9	-6	/	1	-12	/	/	/	/
COc1ccc(C(=O)Nc2nc(-c3ccccc3)c(C(C)=O)s2)c(OC)c1	67	9	-1	0	0	18	/	/	/	/
CCOc1ccc(NC(=O)N2CCC(c3ccc(C)cc3)C2)cc1 (centres undefined)	13	38	-8	-4	51*	-7	7	4	11	10
